Test results as given in ChEMBL document CHEMBL1134586, “S(+)-4-(1-Phenylethylamino)quinazolines as inhibitors of human immunoglobulin E synthesis: potency is dictated by stereochemistry and atomic point charges at N-1” (J Med Chem, 2001).

Tests used:
Homo sapiens = species: Homo sapiens; test: Direct inhibition of the IgE-Germ line promoter (IGE-GLP-RGA) activity which is responsible in synthesis of IgE in human splenocytes; type: functional
In short: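 BL2 B-cells were stably transfected with luciferase under a 630 bp IgE-germline promoter fragment and selected in G418. Cells were lysed for dual-luciferase readout in duplicates, and IC₅₀ came from a logistic fit.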

B-cell = test: Antiproliferative effects in the human B-cell line transfected with a plasmid in which luciferase gene is under the control of a 630bp, involved in the IL-4 response which induces IgE-GLP activity.; type: functional, cell-based
In short: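 Viability of the stably transfected BL2 luciferase-reporter clone was measured in cultures run in parallel with the reporter assay. Intact mitochondria were quantified in duplicates, and half-maximal inhibition came from a logistic fit.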

[1] = target: Epidermal growth factor receptor (Homo sapiens, UniProt P00533); test: Inhibition of EGF-induced Tyrosine phosphorylation in A431 cells expressing EGF-R
Sequence of Epidermal growth factor receptor (P00533 whole entry): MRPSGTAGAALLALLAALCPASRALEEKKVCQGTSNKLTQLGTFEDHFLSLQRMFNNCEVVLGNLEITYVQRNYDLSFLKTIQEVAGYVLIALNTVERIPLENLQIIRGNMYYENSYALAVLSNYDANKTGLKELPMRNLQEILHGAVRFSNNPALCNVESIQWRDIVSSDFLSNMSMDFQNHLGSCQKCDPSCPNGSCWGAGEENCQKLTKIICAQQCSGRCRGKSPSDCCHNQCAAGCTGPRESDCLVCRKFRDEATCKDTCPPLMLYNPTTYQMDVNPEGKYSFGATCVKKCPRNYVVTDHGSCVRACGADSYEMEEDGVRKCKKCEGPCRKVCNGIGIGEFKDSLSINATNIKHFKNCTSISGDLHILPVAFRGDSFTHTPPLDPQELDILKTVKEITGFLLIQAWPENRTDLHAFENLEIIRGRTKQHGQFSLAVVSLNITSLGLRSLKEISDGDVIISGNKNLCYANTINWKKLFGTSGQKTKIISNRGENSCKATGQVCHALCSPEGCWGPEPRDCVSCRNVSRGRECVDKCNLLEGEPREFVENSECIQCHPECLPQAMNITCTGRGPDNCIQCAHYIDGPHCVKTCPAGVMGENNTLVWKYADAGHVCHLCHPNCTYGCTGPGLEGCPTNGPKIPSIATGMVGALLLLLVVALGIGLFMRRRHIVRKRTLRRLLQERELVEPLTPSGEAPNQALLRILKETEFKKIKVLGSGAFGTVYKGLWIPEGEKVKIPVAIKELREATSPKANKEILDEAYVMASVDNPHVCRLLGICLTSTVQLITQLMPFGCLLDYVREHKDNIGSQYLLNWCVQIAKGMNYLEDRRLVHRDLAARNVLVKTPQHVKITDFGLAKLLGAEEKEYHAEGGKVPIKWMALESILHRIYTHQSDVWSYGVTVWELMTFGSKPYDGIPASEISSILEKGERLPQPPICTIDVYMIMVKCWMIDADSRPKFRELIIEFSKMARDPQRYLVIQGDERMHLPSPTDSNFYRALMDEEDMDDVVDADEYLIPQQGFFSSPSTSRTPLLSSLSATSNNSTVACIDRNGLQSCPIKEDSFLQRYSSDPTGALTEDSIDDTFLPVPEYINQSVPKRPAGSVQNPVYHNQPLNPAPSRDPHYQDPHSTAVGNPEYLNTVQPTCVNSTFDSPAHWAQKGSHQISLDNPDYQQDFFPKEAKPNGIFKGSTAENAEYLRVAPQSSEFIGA

COc1ccc([C@H](C)Nc2ncnc3ccccc23)cc1
IC50 (Homo sapiens): 45 nM
IC50 (B-cell): > 2000 nM

Cc1cc(N[C@@H](C)c2ccccc2)c2ccccc2n1
IC50 (Homo sapiens): > 2000 nM
IC50 (B-cell): > 2000 nM

COc1cc2ncnc(N[C@@H](C)c3ccccc3)c2cc1OC
IC50 (Homo sapiens): > 2000 nM
IC50 (B-cell): > 2000 nM

C[C@H](Nc1ncnc2ccccc12)c1ccccc1
IC50 (Homo sapiens): 127 nM
IC50 (B-cell): > 2000 nM

C[C@@H](Nc1ncnc2ccccc12)c1ccc2ccccc2c1
IC50 (Homo sapiens): > 2000 nM
IC50 (B-cell): > 2000 nM

C[C@H](Nc1nccc2ccccc12)c1ccccc1
IC50 (Homo sapiens): > 2000 nM
IC50 (B-cell): > 2000 nM

C[C@H](Nc1ncnc2ccsc12)c1ccccc1
IC50 (Homo sapiens): > 2000 nM
IC50 (B-cell): > 2000 nM

C[C@H](Nc1ncnc2ccccc12)c1ccc2ccccc2c1
IC50 (Homo sapiens): 14 nM
IC50 (B-cell): 1630 nM

Cc1cc(N[C@@H](C)c2ccccc2)nc(N)n1
IC50 (Homo sapiens): > 2000 nM
IC50 (B-cell): > 2000 nM

c1ccc(CNc2ncnc3ccccc23)cc1
IC50 (Homo sapiens): > 2000 nM
IC50 (B-cell): > 2000 nM

C[C@H](Nc1[nH]cnc2ncnc1-2)c1ccccc1
IC50 (Homo sapiens): > 2000 nM
IC50 (B-cell): > 2000 nM

c1ccc(Nc2ncnc3ccccc23)cc1
IC50 (Homo sapiens): > 2000 nM
IC50 (B-cell): > 2000 nM

C[C@@H](Nc1ncnc2ccccc12)C1CCCCC1
IC50 (Homo sapiens): > 2000 nM
IC50 (B-cell): > 2000 nM

Cc1cc2c(N[C@@H](C)c3ccccc3)[nH]cnc-2n1
IC50 (Homo sapiens): > 2000 nM
IC50 (B-cell): > 2000 nM

C[C@@H](Nc1ncnc2ccccc12)c1ccccc1
IC50 (Homo sapiens): > 2000 nM
IC50 (B-cell): > 2000 nM

C[C@H](Nc1ncnc2ccccc12)c1ccc(Br)cc1
IC50 (Homo sapiens): 72 nM
IC50 (B-cell): > 2000 nM

C[C@H](Nc1[nH]cnc2c3ccccc3nc1-2)c1ccccc1
IC50 [1]: 50 nM

c1ccc2c(c1)CC[C@H]2Nc1ncnc2ccccc12
IC50 (Homo sapiens): 1020 nM
IC50 (B-cell): > 2000 nM

C[C@H](Nc1ncnc2ccccc12)C1CCCCC1
IC50 (Homo sapiens): 81 nM
IC50 (B-cell): > 2000 nM

Cc1csc2c(N[C@@H](C)c3ccccc3)ncnc12
IC50 (Homo sapiens): > 2000 nM
IC50 (B-cell): > 2000 nM

Cc1csc2ncnc(N[C@@H](C)c3ccccc3)c12
IC50 (Homo sapiens): 130 nM
IC50 (B-cell): 1480 nM

CC[C@H](Nc1ncnc2ccccc12)c1ccccc1
IC50 (Homo sapiens): 147 nM
IC50 (B-cell): > 2000 nM

Cc1ccc([C@H](C)Nc2ncnc3ccccc23)cc1
IC50 (Homo sapiens): 46 nM
IC50 (B-cell): > 2000 nM

c1ccc2c(c1)CC[C@@H]2Nc1ncnc2ccccc12
IC50 (Homo sapiens): > 2000 nM
IC50 (B-cell): > 2000 nM

C[C@H](Nc1ccnc2ccccc12)c1ccccc1
IC50 (Homo sapiens): 701 nM
IC50 (B-cell): > 2000 nM

CSc1nccc(N[C@@H](C)c2ccccc2)n1
IC50 (Homo sapiens): 931 nM
IC50 (B-cell): > 2000 nM

C[C@H](Nc1ncnc2sccc12)c1ccccc1
IC50 (Homo sapiens): 370 nM
IC50 (B-cell): > 2000 nM

OC[C@H](Nc1ncnc2ccccc12)c1ccccc1
IC50 (Homo sapiens): 149 nM
IC50 (B-cell): > 2000 nM

COc1cccc([C@H](C)Nc2ncnc3ccccc23)c1
IC50 (Homo sapiens): 23 nM
IC50 (B-cell): > 2000 nM

CC(c1ccccc1)N(C)c1ncnc2ccccc12 (centres undefined)
IC50 (Homo sapiens): > 2000 nM
IC50 (B-cell): > 2000 nM
